From ChEMBL document CHEMBL1157337, “Interference by naturally occurring fatty acids in a noncellular enzyme-based aromatase bioassay” (J Nat Prod, 2006)

Columns and labels:
Aromatase [1] = molecular target: T1, Aromatase (Homo sapiens, UniProt P11511); test: Inhibition of aromatase in human SKBR3 cells at 100 uM relative to control; assay type: cell-based; set-up: scale not given: the % may be the effect or the level left; conditions: SK-BR-3, human; read-out: Activity
T1 sequence (P11511 whole entry): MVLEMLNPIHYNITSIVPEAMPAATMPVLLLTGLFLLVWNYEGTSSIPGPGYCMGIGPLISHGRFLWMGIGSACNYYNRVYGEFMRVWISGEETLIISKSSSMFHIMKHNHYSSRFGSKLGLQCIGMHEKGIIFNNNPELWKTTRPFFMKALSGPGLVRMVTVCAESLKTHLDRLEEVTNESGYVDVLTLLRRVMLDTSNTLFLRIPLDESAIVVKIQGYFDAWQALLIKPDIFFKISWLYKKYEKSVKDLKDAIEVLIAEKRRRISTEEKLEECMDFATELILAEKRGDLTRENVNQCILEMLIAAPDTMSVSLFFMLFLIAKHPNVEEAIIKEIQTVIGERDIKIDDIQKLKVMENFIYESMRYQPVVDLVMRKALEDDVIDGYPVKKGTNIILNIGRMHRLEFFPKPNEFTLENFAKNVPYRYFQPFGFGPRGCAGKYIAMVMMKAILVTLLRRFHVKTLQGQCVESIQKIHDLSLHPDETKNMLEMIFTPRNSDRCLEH
Outline: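 Test agents at 100 µM on aromatase-overexpressing SK-BR-3 cells in T-25 flasks, serum-free DMEM/F12 with albumin/transferrin/insulin, triplicate, 24 h exposure (0.1% DMSO negative control, 10 nM letrozole positive control). Medium replaced with 50 nM androstenedione plus 2 µCi [1β-3H]androstenedione, 6 h; released 3H2O scintillation-counted, corrected for blanks and DNA-based cell count; percent control activity.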

Aromatase [2] = molecular target: T1, Aromatase; test: Inhibition of aromatase in human placental microsomes by radiometric method; set-up: species or system Placenta
Outline: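 Placental microsomal aromatase (50 µg), 100 nM [1β-3H]androstenedione, pH 7.0 phosphate buffer, 5% propylene glycol, NADPH-regenerating system, 37 °C for 15 min; 3H2O in the aqueous phase counted after CHCl3 extraction, boiled-enzyme background. Eight inhibitor concentrations spanning 1–100 µM; IC50 by nonlinear regression.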

Aromatase [3] = molecular target: T1, Aromatase; test: Inhibition of aromatase in human placental microsomes at 20 ug/ml by radiometric method relative to control; set-up: species or system Placenta; scale not given: the % may be the effect or the level left; conditions: read-out: Activity
Outline: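 Human term placental microsomes (50 µg) with sample at 20 µg/mL, 100 nM [1β-3H]androstenedione, 0.1 M K phosphate pH 7.0, 5% propylene glycol, NADPH-regenerating system; 37 °C, 15 min, CHCl3 quench and extraction; aqueous 3H2O counted; triplicate.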

Aromatase [4] = molecular target: T1, Aromatase; test: Inhibition of aromatase in human SKBR3 cells at 10 nM relative to control; assay type: cell-based; set-up: scale not given: the % may be the effect or the level left; conditions: SK-BR-3, human; read-out: Activity
Outline: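 SK-BR-3 human breast cancer cells (aromatase-overexpressing), grown subconfluent in T-25 flasks, medium switched to serum-free DMEM/F12 with albumin, transferrin, insulin; treated in triplicate 24 h (0.1% DMSO negative control). Then 50 nM androstenedione plus 2 µCi [1β-3H]androstenedione for 6 h; 3H2O counted after TCA, CHCl3 and charcoal cleanup; normalized to DNA-determined cell number, expressed as percent control activity.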

| Compound | activity at 100 µM (Aromatase [1]) [%] | IC50 (Aromatase [2]) [µM] | activity at 20 µg/mL (Aromatase [3]) [%] | activity at 0.01 µM (Aromatase [4]) [%] |
| --- | --- | --- | --- | --- |
| CCCCC/C=C\C/C=C\C/C=C\C/C=C\CCCC(=O)O [ARACHIDONIC ACID] | 147 | 28.2 | 11.5 |  |
| CC/C=C\C/C=C\C/C=C\C/C=C\C/C=C\C/C=C\CCC(=O)O [DOCONEXENT] | 98.2 | 33.2 | 12.4 |  |
| CC/C=C\C/C=C\C/C=C\C/C=C\C/C=C\CCCCCC(=O)O [DOCOSAPENTAENOIC ACID] | 94.4 | 16.8 | 15.7 |  |
| CC/C=C\C/C=C\C/C=C\C/C=C\C/C=C\CCCC(=O)O [ICOSAPENT] | 138 | 53.2 | 30.2 |  |
| N#Cc1ccc(C(c2ccc(C#N)cc2)n2cncn2)cc1 [LETROZOLE] |  |  |  | 3.9 |
| CCCCC/C=C\C/C=C\CCCCCCCC(=O)O [LINOLEIC ACID] | 148 | 48 | 22.5 |  |
| CC/C=C\C/C=C\C/C=C\CCCCCCCC(=O)O [LINOLENIC ACID] | 92.8 | 44.2 | 49.5 |  |
| CCCCCCCCCCCCCC(=O)O [MYRISTIC ACID] |  |  | 66.7 |  |
| CCCCCCCC/C=C\CCCCCCCC(=O)O [OLEIC ACID] | 99.3 | 32.7 | 19.5 |  |
| CCCCCCCCCCCCCCCC(=O)O [PALMITIC ACID] |  |  | 83.2 |  |
| CCCCCCCCCCCCCCC(=O)O [PENTADECANOIC ACID] |  |  | 76.2 |  |
| CCCCCCCCCCCCCCCCCC(=O)O [STEARIC ACID] |  |  | 89.4 |  |
